≈ marks a conversion by molar mass, not a printed value. Calls of active or inactive are those of the source. The calls are words filed in the database; no cut-off is given here.
Tests used:
[1] = test system: Enterococcus faecalis; assay: Antibacterial activity against vancomycin-resistant Enterococcus faecalis ATCC 51575 assessed as growth inhibition after 24 hrs by CLSI broth microdilution method; type: functional; details: ATCC 51575, 24 h
Summary of the method: (§1)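 Run per CLSI broth microdilution. Log-phase E. faecalis at 10⁵ CFU/mL in brain-heart infusion broth with 2-fold serial dilutions (64 to 0.031 µg/mL), incubated aerobically 24 h at 37 °C. Growth is measured by OD₆₀₀, and MIC is the lowest concentration inhibiting growth by ≥90%.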

[2] = test system: Enterococcus faecalis; assay: Antibacterial activity against vancomycin-sensitive Enterococcus faecalis ATCC 19433 assessed as growth inhibition after 24 hrs by CLSI broth microdilution method; type: functional; details: ATCC 19433, 24 h; summary of the method: as §1
[3] = test system: Staphylococcus aureus; assay: Antibacterial activity against methicillin-resistant Staphylococcus aureus ATCC 33591 assessed as growth inhibition after 24 hrs by CLSI broth microdilution method; type: functional; details: ATCC 33591, 24 h
Summary of the method: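 CLSI broth microdilution. Log-phase bacteria at 10⁵ CFU/mL are added to 2-fold serial dilutions from 64 to 0.031 µg/mL in cation-adjusted Mueller-Hinton broth with 2% NaCl. Plates are incubated aerobically for 24 h at 37 °C and growth is read as OD₆₀₀. MIC is the lowest concentration giving ≥90% growth inhibition.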

[4] = test system: Staphylococcus aureus; assay: Antibacterial activity against methicillin-sensitive Staphylococcus aureus 8325-4 assessed as growth inhibition after 24 hrs by CLSI broth microdilution method; type: functional; details: 8325-4, 24 h
Summary of the method: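 MSSA strain 8325-4; log-phase inoculum at 10⁵ CFU/mL. 2-fold serial dilutions, 64 to 0.031 µg/mL, in cation-adjusted Mueller-Hinton broth. Aerobic incubation, 24 h, 37 °C. Growth read as OD₆₀₀. MIC is the lowest concentration giving ≥90% growth inhibition.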

[5] = target: T1, Cell division protein FtsZ (Staphylococcus aureus) (UniProt P0A031); assay: Stimulation of Staphylococcus aureus ATCC 33591-D FtsZ polymerization expressed in Escherichia coli BL21 (DE3) assessed as inhibition of FtsZ Z-ring formation at 40 ug/mL measured for 300 mins by microtiter plate-based turbidity assay
T1 sequence (whole entry): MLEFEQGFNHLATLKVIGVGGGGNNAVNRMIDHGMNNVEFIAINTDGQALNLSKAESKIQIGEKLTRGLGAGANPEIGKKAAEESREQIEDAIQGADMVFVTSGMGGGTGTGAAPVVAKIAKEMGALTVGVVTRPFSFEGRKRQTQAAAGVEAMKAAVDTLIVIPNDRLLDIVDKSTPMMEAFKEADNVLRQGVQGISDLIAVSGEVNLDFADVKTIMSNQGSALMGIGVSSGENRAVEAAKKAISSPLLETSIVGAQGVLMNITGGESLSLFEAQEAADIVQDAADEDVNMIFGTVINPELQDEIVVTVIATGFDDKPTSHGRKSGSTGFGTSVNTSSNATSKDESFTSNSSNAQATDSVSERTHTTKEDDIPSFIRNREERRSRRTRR
Summary of the method: (§2)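 SaFtsZ expressed in E. coli BL21 (DE3) under 1 mM IPTG induction for 3 h at 37 °C. Purified by MonoQ anion exchange then Superdex-200, about 90% pure. Turbidity assay at 25 °C in 50 mM Tris·HCl pH 7.4, 50 mM KCl, 2 mM magnesium acetate, 1 mM GTP. Compound at 40 µg/mL. Reaction started with 10 µM protein (final). A₃₄₀ monitored continuously for 300 min.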

[6] = target: T1, Cell division protein FtsZ (Staphylococcus aureus); assay: Stimulation of Staphylococcus aureus ATCC 33591-D FtsZ polymerization expressed in Escherichia coli BL21 (DE3) assessed as inhibition of FtsZ Z-ring formation at 40 ug/mL by microtiter plate-based turbidity assay; details: TDE = time-dependent effect; summary of the method: as §2

NC(N)=NCc1cccc2c(-c3ccc(Cl)cc3)cccc12
MIC [1]: 8 µg/mL (≈ 25.8 µM) | MIC [2]: 8 µg/mL (≈ 25.8 µM) | MIC [3]: 8 µg/mL (≈ 25.8 µM) | MIC [4]: 2 µg/mL (≈ 6.46 µM)

CC(C)(C)c1ccc(-c2ccc(CCN=C(N)N)c3ccccc23)cc1
MIC [1]: 4 µg/mL (≈ 11.6 µM) | MIC [2]: 2 µg/mL (≈ 5.79 µM) | MIC [3]: 4 µg/mL (≈ 11.6 µM) | MIC [4]: 2 µg/mL (≈ 5.79 µM)

CC(C)(C)c1ccc(-c2ccc(CN)c3ccccc23)cc1
MIC [1]: 8 µg/mL (≈ 27.6 µM) | MIC [2]: 8 µg/mL (≈ 27.6 µM) | MIC [3]: 8 µg/mL (≈ 27.6 µM) | MIC [4]: 4 µg/mL (≈ 13.8 µM)

CC(C)(C)c1ccc(-c2ccc(CN=C(N)N)c3ccccc23)cc1
MIC [1]: 2 µg/mL (≈ 6.03 µM) | MIC [2]: 2 µg/mL (≈ 6.03 µM) | MIC [3]: 2 µg/mL (≈ 6.03 µM) | MIC [4]: 2 µg/mL (≈ 6.03 µM)

CC(C)(C)c1ccc(-c2cccc3c(CN=C(N)N)cccc23)cc1
inhibition [5]: inactive | inhibition [6]: tde | MIC [1]: 4 µg/mL (≈ 12.1 µM) | MIC [2]: 2 µg/mL (≈ 6.03 µM) | MIC [3]: 2 µg/mL (≈ 6.03 µM) | MIC [4]: 0.5 µg/mL (≈ 1.51 µM)

Cc1onc(-c2ccccc2)c1C(=O)N[C@@H]1C(=O)N2[C@@H]1SC(C)(C)[C@@H]2C(=O)O [OXACILLIN]
MIC [1]: > 64 µg/mL | MIC [2]: 8 µg/mL (≈ 19.9 µM) | MIC [3]: > 64 µg/mL | MIC [4]: 0.06 µg/mL (≈ 0.149 µM)

C[n+]1cc2c3c(ccc2c2ccc4cc5c(cc4c21)OCO5)OCO3 [SANGUINARIUM]
MIC [1]: 16 µg/mL | MIC [2]: 8 µg/mL | MIC [3]: 2 µg/mL | MIC [4]: 2 µg/mL

CN(C)[C@@H]1C(O)=C(C(N)=O)C(=O)[C@@]2(O)C(O)=C3C(=O)c4c(O)cccc4[C@@](C)(O)[C@H]3C[C@@H]12 [TETRACYCLINE]
MIC [1]: > 64 µg/mL | MIC [2]: 0.5 µg/mL (≈ 1.13 µM) | MIC [3]: 64 µg/mL (≈ 144 µM) | MIC [4]: 0.06 µg/mL (≈ 0.135 µM)

COc1ccc2c(c[n+](C)c3c4cc5c(cc4ccc23)OCO5)c1OC [CHELERYTHRINE]
MIC [1]: 32 µg/mL | MIC [2]: 32 µg/mL | MIC [3]: 4 µg/mL | MIC [4]: 4 µg/mL

N=C(N)Cc1cccc2c(-c3ccc(C(F)(F)F)cc3)cccc12
MIC [1]: 8 µg/mL (≈ 24.4 µM) | MIC [2]: 4 µg/mL (≈ 12.2 µM) | MIC [3]: 8 µg/mL (≈ 24.4 µM) | MIC [4]: 4 µg/mL (≈ 12.2 µM)

NC(N)=NCc1cccc2c(-c3ccc(Br)cc3)cccc12
MIC [1]: 8 µg/mL (≈ 22.6 µM) | MIC [2]: 8 µg/mL (≈ 22.6 µM) | MIC [3]: 8 µg/mL (≈ 22.6 µM) | MIC [4]: 2 µg/mL (≈ 5.65 µM)

CC(C)(C)c1ccc(-c2cccc3c(CCN)cccc23)cc1
inhibition [5]: inactive | inhibition [6]: tde | MIC [1]: 4 µg/mL (≈ 13.2 µM) | MIC [2]: 2 µg/mL (≈ 6.59 µM) | MIC [3]: 4 µg/mL (≈ 13.2 µM) | MIC [4]: 2 µg/mL (≈ 6.59 µM)

CCC[C@@H]1C[C@@H](C(=O)N[C@@H]([C@H]2O[C@H](SC)[C@H](O)[C@@H](O)[C@H]2O)[C@H](C)Cl)N(C)C1 [CLINDAMYCIN]
MIC [1]: > 64 µg/mL | MIC [2]: 2 µg/mL (≈ 4.71 µM) | MIC [3]: > 64 µg/mL | MIC [4]: 0.03 µg/mL (≈ 0.0706 µM)

CC(C)(C)c1ccc(-c2cccc3c(CN)cccc23)cc1
MIC [1]: 8 µg/mL (≈ 27.6 µM) | MIC [2]: 8 µg/mL (≈ 27.6 µM) | MIC [3]: 4 µg/mL (≈ 13.8 µM) | MIC [4]: 4 µg/mL (≈ 13.8 µM)

NC(N)=NCc1cccc2c(-c3ccc(C(F)(F)F)cc3)cccc12
MIC [1]: 16 µg/mL (≈ 46.6 µM) | MIC [2]: 8 µg/mL (≈ 23.3 µM) | MIC [3]: 8 µg/mL (≈ 23.3 µM) | MIC [4]: 2 µg/mL (≈ 5.82 µM)

NC(N)=NCCc1cccc2c(-c3ccc(C(F)(F)F)cc3)cccc12
MIC [1]: 4 µg/mL (≈ 11.2 µM) | MIC [2]: 4 µg/mL (≈ 11.2 µM) | MIC [3]: 4 µg/mL (≈ 11.2 µM) | MIC [4]: 1 µg/mL (≈ 2.8 µM)

COc1cc(C(F)(F)F)ccc1-c1cccc2c(CCN=C(N)N)cccc12
MIC [1]: 4 µg/mL (≈ 10.3 µM) | MIC [2]: 4 µg/mL (≈ 10.3 µM) | MIC [3]: 8 µg/mL (≈ 20.7 µM) | MIC [4]: 2 µg/mL (≈ 5.16 µM)

CC(C)(C)c1ccc(-c2ccc(CCN)c3ccccc23)cc1
MIC [1]: 4 µg/mL (≈ 13.2 µM) | MIC [2]: 4 µg/mL (≈ 13.2 µM) | MIC [3]: 4 µg/mL (≈ 13.2 µM) | MIC [4]: 4 µg/mL (≈ 13.2 µM)

NCCc1cccc2c(-c3ccc(C(F)(F)F)cc3O)cccc12
MIC [1]: 16 µg/mL (≈ 48.3 µM) | MIC [2]: 16 µg/mL (≈ 48.3 µM) | MIC [3]: 16 µg/mL (≈ 48.3 µM) | MIC [4]: 8 µg/mL (≈ 24.1 µM)

CC(C)(C)c1ccc(-c2cccc3c(CC(=N)N)cccc23)cc1
MIC [1]: 8 µg/mL (≈ 25.3 µM) | MIC [2]: 4 µg/mL (≈ 12.6 µM) | MIC [3]: 4 µg/mL (≈ 12.6 µM) | MIC [4]: 4 µg/mL (≈ 12.6 µM)

NC(N)=NCc1cccc2c(-c3ccc(C4CC4)cc3)cccc12
MIC [1]: 8 µg/mL (≈ 25.4 µM) | MIC [2]: 8 µg/mL (≈ 25.4 µM) | MIC [3]: 8 µg/mL (≈ 25.4 µM) | MIC [4]: 1 µg/mL (≈ 3.17 µM)

CC(C)(C)c1ccc(-c2cccc3c(CCN=C(N)N)cccc23)cc1
MIC [1]: 2 µg/mL (≈ 5.79 µM) | MIC [2]: 2 µg/mL (≈ 5.79 µM) | MIC [3]: 2 µg/mL (≈ 5.79 µM) | MIC [4]: 1 µg/mL (≈ 2.89 µM)

COc1cc(C(F)(F)F)ccc1-c1cccc2c(CCN)cccc12
MIC [1]: 8 µg/mL (≈ 23.2 µM) | MIC [2]: 8 µg/mL (≈ 23.2 µM) | MIC [3]: 16 µg/mL (≈ 46.3 µM) | MIC [4]: 8 µg/mL (≈ 23.2 µM)

CC[C@H]1OC(=O)[C@H](C)[C@@H](O[C@H]2C[C@@](C)(OC)[C@@H](O)[C@H](C)O2)[C@H](C)[C@@H](O[C@@H]2O[C@H](C)C[C@H](N(C)C)[C@H]2O)[C@](C)(O)C[C@@H](C)C(=O)[C@H](C)[C@@H](O)[C@]1(C)O [ERYTHROMYCIN]
MIC [1]: > 64 µg/mL | MIC [2]: 1 µg/mL (≈ 1.36 µM) | MIC [3]: > 64 µg/mL | MIC [4]: 0.13 µg/mL (≈ 0.177 µM)

CN[C@H](CC(C)C)C(=O)N[C@H]1C(=O)N[C@@H](CC(N)=O)C(=O)N[C@H]2C(=O)N[C@H]3C(=O)N[C@H](C(=O)N[C@H](C(=O)O)c4cc(O)cc(O)c4-c4cc3ccc4O)[C@H](O)c3ccc(c(Cl)c3)Oc3cc2cc(c3O[C@@H]2O[C@H](CO)[C@@H](O)[C@H](O)[C@H]2O[C@H]2C[C@](C)(N)[C@H](O)[C@H](C)O2)Oc2ccc(cc2Cl)[C@H]1O [VANCOMYCIN]
MIC [1]: > 64 µg/mL | MIC [2]: 1 µg/mL (≈ 0.69 µM)

COc1cc(C(F)(F)F)ccc1-c1cccc2c(CN=C(N)N)cccc12
MIC [1]: 4 µg/mL (≈ 10.7 µM) | MIC [2]: 4 µg/mL (≈ 10.7 µM) | MIC [3]: 8 µg/mL (≈ 21.4 µM) | MIC [4]: 2 µg/mL (≈ 5.36 µM)
